In ChEMBL document CHEMBL1811853, “Design and evaluation of 3-aminopyrazolopyridinone kinase inhibitors inspired by the natural product indirubin” (Bioorg Med Chem, 2011):
Values after ≈ are worked out from the molar mass of the structure shown.

Assay: Aqueous solubility of the compound by HPLC analysis
Assay type: physicochemical
Settings: water
Method in brief: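 Solubility determined by HPLC measurement of the concentration in saturated aqueous solutions of the compounds.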

SMILES	solubility [µg/mL]
O=C1Nc2ccccc2/C1=C1/Nc2ccccc2C1=O [INDIRUBIN]	< 1
Cc1cc2c(c(N)nn2C)c(N2CCN(C)CC2)n1	1160 (≈ 4.47 mM)
Cn1nc(N)c2c(=O)[nH]c(C3CCNCC3)cc21	> 15000
Cc1[nH]c(=O)c2c(N)nn(C)c2c1-c1ccccc1	2 (≈ 0.00786 mM)
Nc1c2c(=O)[nH]c(C3CCNCC3)cc2nn1-c1ccccc1	1430 (≈ 4.61 mM)
